From PMC5458759 (Genes & Development, 2017)

B1: TMM^LRR, extracellular LRR domain of TOO MANY MOUTHS (TMM) (domain or fragment)
chain: MTNDGARTEPDEQDAVYDIMRATGNDWAAAIPDVCRGRWHGIECMPDQDNVYHVVSLSFGALSDDTAFPTCDPQRSYVSESLTRLKHLKALFFYRCLGRAPQRIPAFLGRLGSSLQTLVLRENGFLGPIPDELGNLTNLKVLDLHKNHLNGSIPLSFNRFSGLRSLDLSGNRLTGSIPGFVLPALSVLDLNQNLLTGPVPPTLTSCGSLIKIDLSRNRVTGPIPESINRLNQLVLLDLSYNRLSGPFPSSLQGLNSLQALMLKGNTKFSTTIPENAFKGLKNLMILVLSNTNIQGSIPKSLTRLNSLRVLHLEGNNLTGEIPLEFRDVKHLSELRLNDNSLTGPVPFERDTVWRMRRKLRLYNNAGLCVNRDSDLDDAFGSKSGSTVRLCDAETSRPAPSGTVQHLSREEDGALPDGATDVSST
B2: … PATTERNING FACTOR 1 (EPF1) peptide, residues 53–104 (peptide)
chain: AGSRLPDCSHACGSCSPCRLVMVSFVCASVEEAETCPMAYKCMCNNKSYPVP
B3: … PATTERNING FACTOR 2 (EPF2) peptide, residues 69–120 (peptide)
chain: TGSSLPDCSYACGACSPCKRVMISFECSVAESCSVIYRCTCRGRYYHVPSRA
B4: EPF2-6xHis (C-terminally His-tagged EPF2) (peptide)
chain: B3 chain
B5: EPFL4 (CHALLAH-LIKE2, CLL2) peptide, residues 59–109 (peptide)
chain: PGSSPPTCRSKCGKCQPCKPVHVPIQPGLSMPLEYYPEAWRCKCGNKLFMP

What was measured:
ER^LRR [1] = experiment: Pull-down assay with 6xHis-tagged ER^LRR; format: binding, Arabidopsis; settings: Ni resin, SDS-PAGE, Coomassie blue; without TMM^LRR
Method in brief: (§1)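 Purified C-terminal 6xHis-tagged receptor LRR, from High Five cells, was mixed with excess EPF-family peptide and Ni resin for 30 min on ice. The resin was washed four times in 25 mM Tris pH 8.0, 250 mM NaCl, 15 mM imidazole, then heated 5 min at 100°C in SDS loading buffer. Bound protein was detected by SDS-PAGE with Coomassie staining.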

ERL1^LRR [2] = experiment: Pull-down assay with 6xHis-tagged ERL1^LRR; format: binding, Arabidopsis; settings: Ni resin, SDS-PAGE, Coomassie blue; without TMM^LRR
Method in brief: as §1

ERL2^LRR = experiment: Pull-down assay with 6xHis-tagged ERL2^LRR; format: binding, Arabidopsis; settings: Ni resin, SDS-PAGE, Coomassie blue; without TMM^LRR
Method in brief: as §1

ERL1^LRR [3] = experiment: Gel filtration assay with ERL1^LRR; format: binding, Arabidopsis; settings: 10 mM Bis-Tris pH 6.0, 100 mM NaCl; incubated 30 min at 4°C
Method in brief: (§2)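 LRR ectodomains were expressed in High Five insect cells by baculovirus at 22°C; for complexes, the ERf and TMM viruses were added together. Protein was purified from the supernatant by Ni-NTA and then size exclusion. Receptor and EPF-family peptide were mixed, held 30 min at 4°C, then run on Superdex 200 in 10 mM Bis-Tris pH 6.0, 100 mM NaCl. Fractions were analysed by SDS-PAGE with Coomassie staining.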

ER^LRR [4] = experiment: Gel filtration assay with ER^LRR; format: binding, Arabidopsis; settings: 10 mM Bis-Tris pH 6.0, 100 mM NaCl; incubated 30 min at 4°C
Method in brief: as §2

ER^LRR–TMM^LRR complex [5] = experiment: Gel filtration assay with ER^LRR–TMM^LRR complex; format: binding, Arabidopsis; settings: 10 mM Bis-Tris pH 6.0, 100 mM NaCl; incubated 30 min at 4°C
Method in brief: as §2

ERL1^LRR–TMM^LRR complex [6] = experiment: Gel filtration assay with ERL1^LRR–TMM^LRR complex; format: binding, Arabidopsis; settings: 10 mM Bis-Tris pH 6.0, 100 mM NaCl; incubated 30 min at 4°C
Method in brief: as §2

[7] = molecular target: ERL1^LRR–TMM^LRR complex (Arabidopsis thaliana) (UniProt C0LGW6); experiment: ITC
[8] = molecular target: T1, ERL1^LRR, extracellular LRR domain of ER-LIKE1 (ERL1) (Arabidopsis thaliana, UniProt C0LGW6 24-580); experiment: SEC
T1 sequence: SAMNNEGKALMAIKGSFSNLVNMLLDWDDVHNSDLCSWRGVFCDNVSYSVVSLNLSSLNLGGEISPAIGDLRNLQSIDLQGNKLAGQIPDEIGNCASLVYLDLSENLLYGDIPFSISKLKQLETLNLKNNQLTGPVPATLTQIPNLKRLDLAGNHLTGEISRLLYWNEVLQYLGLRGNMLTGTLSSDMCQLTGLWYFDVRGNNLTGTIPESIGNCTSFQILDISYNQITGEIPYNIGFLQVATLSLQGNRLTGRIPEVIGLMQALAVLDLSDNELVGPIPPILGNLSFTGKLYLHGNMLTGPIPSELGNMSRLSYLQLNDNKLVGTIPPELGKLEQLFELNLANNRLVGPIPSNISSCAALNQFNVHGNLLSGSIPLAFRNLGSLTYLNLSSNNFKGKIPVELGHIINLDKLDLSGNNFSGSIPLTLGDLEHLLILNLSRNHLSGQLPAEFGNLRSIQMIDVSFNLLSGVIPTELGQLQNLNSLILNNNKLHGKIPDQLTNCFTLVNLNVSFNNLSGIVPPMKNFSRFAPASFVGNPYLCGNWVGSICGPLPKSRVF

[9] = molecular target: T2, ER^LRR, extracellular LRR domain of ERECTA (ER) (Arabidopsis thaliana, UniProt Q42371 24-580); experiment: SEC
T2 sequence: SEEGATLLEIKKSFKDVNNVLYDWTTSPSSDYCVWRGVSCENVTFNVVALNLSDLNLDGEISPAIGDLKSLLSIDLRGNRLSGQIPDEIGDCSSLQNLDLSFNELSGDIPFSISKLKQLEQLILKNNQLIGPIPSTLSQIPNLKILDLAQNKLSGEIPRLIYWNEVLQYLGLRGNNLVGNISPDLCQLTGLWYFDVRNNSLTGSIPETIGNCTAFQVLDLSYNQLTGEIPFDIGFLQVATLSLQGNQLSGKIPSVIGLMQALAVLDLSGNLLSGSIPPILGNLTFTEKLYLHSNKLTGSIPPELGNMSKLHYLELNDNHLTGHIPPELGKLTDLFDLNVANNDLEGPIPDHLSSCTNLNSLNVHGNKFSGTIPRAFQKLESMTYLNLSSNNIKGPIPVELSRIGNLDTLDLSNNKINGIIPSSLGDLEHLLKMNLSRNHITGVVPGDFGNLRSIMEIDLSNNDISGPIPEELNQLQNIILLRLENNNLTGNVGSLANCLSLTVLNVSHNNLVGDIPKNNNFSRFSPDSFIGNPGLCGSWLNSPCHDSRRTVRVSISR

[10] = molecular target: B1; experiment: crystal structure
ER^LRR–TMM^LRR complex [11] = molecular target: T3, ER^LRR–TMM^LRR complex (Arabidopsis thaliana, UniProt Q42371;Q9SSD1); experiment: SEC
T3 sequence 1: T2 sequence
T3 sequence 2: B1 chain

ER^LRR–TMM^LRR complex [12] = molecular target: T3, ER^LRR–TMM^LRR complex; experiment: pull-down
[13] = molecular target: T4, ERL2^LRR, extracellular LRR domain of ERL2 (Arabidopsis thaliana, UniProt Q6XAT2 28-580); experiment: pull-down
T4 sequence: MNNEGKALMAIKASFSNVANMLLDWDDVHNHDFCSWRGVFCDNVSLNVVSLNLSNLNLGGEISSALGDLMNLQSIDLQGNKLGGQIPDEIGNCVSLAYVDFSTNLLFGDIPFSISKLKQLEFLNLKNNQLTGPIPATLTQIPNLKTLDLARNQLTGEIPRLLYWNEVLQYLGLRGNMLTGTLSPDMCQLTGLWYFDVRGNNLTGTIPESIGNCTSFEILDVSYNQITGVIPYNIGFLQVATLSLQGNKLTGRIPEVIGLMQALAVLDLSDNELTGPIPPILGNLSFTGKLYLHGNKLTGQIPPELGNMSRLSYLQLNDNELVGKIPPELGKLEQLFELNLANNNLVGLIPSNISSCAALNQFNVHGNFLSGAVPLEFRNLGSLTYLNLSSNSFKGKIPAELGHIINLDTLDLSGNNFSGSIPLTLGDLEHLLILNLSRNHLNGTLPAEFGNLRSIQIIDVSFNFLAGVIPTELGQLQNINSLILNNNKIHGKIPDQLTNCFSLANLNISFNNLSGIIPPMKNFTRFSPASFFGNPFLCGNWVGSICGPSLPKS

[14] = molecular target: T2, ER^LRR, extracellular LRR domain of …; experiment: pull-down
ERL1^LRR–TMM^LRR complex [15] = molecular target: T5, ERL1^LRR–TMM^LRR complex (Arabidopsis thaliana, UniProt C0LGW6;Q9SSD1); experiment: ITC
T5 sequence 1: T1 sequence
T5 sequence 2: B1 chain

In the case of “EPFL6: EPF family growth regulatory peptide, residues 106–156 (LGSSPPRCSSKCGRCTPCKPVHVPVPPGTPVTAEYYPEAWRCKCGNKLYMP)”, the “interaction with ER^LRR in pull-down” value (ER^LRR [1]) is reported as “sufficient for interaction”, the “interaction with ERL1^LRR in pull-down” value (ERL1^LRR [2]) is reported as “sufficient for interaction” and the “interaction with ERL2^LRR in pull-down” value (ERL2^LRR) is reported as “sufficient for interaction”.

For “EPF1: cysteine-rich EPF family peptide, residues 53–104, expressed in High Five insect cells (AGSRLPDCSHACGSCSPCRLVMVSFVCASVEEAETCPMAYKCMCNNKSYPVP)”, the “interaction with ERL1^LRR alone in gel filtration” value (ERL1^LRR [3]) was “no binding”, the “interaction with ER^LRR alone in gel filtration” value (ER^LRR [4]) was “no binding” and the “interaction with ER^LRR–TMM^LRR in gel filtration (comigration)” value (ER^LRR–TMM^LRR complex [5]) was “strong interaction”. The “interaction with ERL1^LRR–TMM^LRR in gel filtration (comigration)” value (ERL1^LRR–TMM^LRR complex [6]) was “strong interaction”.

Molecule “EPFL4–EPF1, swapped EPFL4 mutant with the apical loop region of EPF1 (peptide)” has a Kd [7] of 420 nM.

For “EPF2: cysteine-rich EPF family peptide, residues 69–120, expressed in insect cells (TGSSLPDCSYACGACSPCKRVMISFECSVAESCSVIYRCTCRGRYYHVPSRA)”, the “interaction with ER^LRR in pull-down” value (ER^LRR [1]) was “none of the three ERf proteins displayed interaction”, the “interaction with ERL1^LRR alone in gel filtration” value (ERL1^LRR [3]) was “no binding” and the “interaction with ERL1^LRR in pull-down” value (ERL1^LRR [2]) was “none of the three ERf proteins displayed interaction”. The “interaction with ER^LRR alone in gel filtration” value (ER^LRR [4]) was “no binding”, the “interaction with ER^LRR–TMM^LRR in gel filtration (comigration)” value (ER^LRR–TMM^LRR complex [5]) was “strong interaction” and the “interaction with ERL2^LRR in pull-down” value (ERL2^LRR) was “none of the three ERf proteins displayed interaction”. For the same molecule, the “interaction with ERL1^LRR–TMM^LRR in gel filtration (comigration)” value (ERL1^LRR–TMM^LRR complex [6]) was “strong interaction”.

With B1 the “stoichiometry N” value [8] was roughly 1 and the “stoichiometry N” value [9] was roughly 1.

B2: binds [10]; binds (ER^LRR–TMM^LRR complex [11]).

B3: binds [10]; binds (ER^LRR–TMM^LRR complex [11]).

B4: binds (ER^LRR–TMM^LRR complex [12]).

In the case of B5, the binding result [13] is reported as “binds”, the binding result [14] is reported as “binds” and the Kd (ERL1^LRR–TMM^LRR complex [15]) is reported as 1300 nM.
